Test results from ChEMBL document CHEMBL1133013, “Structure-activity relationships and pharmacokinetic analysis for a series of potent, systemically available biphenylsulfonamide matrix metalloproteinase inhibitors” (J Med Chem, 2000).

Experiments:
[1] = Cmax in rat plasma after single 5 mg/kg oral cassette gavage dose; type: ADME, organism-based; design: dose 5 mg/kg, route oral
Outline: (§1)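 Cassette of 5–7 compounds given together as one oral gavage, 5 mg/kg per compound, methyl cellulose suspension, 3 fasted male Wistar rats (80-90 days old). Heparinized plasma taken by jugular cannula predose to 48 h. LC-MS/MS with LLOQ 10 ng/mL. Noncompartmental analysis of individual rats: Cmax/tmax as observed, t1/2 = 0.693/λz, trapezoidal AUC(0-tldc) extrapolated to infinity.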

[2] = Concentration in rat plasma 24 hours after single 5 mg/kg oral cassette gavage dose; type: ADME, organism-based; design: dose 5 mg/kg, route oral; conditions: read-out: C24
[3] = Half life (t1/2) in rats following a single 5 mg/kg oral cassette gavage dose; type: ADME, organism-based; design: dose 5 mg/kg, route oral; conditions: rat, in vivo; outline: as §1
[4] = Pharmacokinetic parameters in rats following a single 5 mg/kg oral cassette gavage dose; type: ADME, organism-based; design: dose 5 mg/kg, route oral; conditions: rat, in vivo, read-out: AUC 0-infinity; outline: as §1
[5] = AUC in rats following a single 5 mg/kg oral cassette gavage dose; type: ADME, organism-based; design: dose 5 mg/kg, route oral; conditions: rat, plasma, read-out: AUC 0-tldc; outline: as §1
[6] = Time to maximal concentration (tmax) in rats following a single 5 mg/kg oral cassette gavage dose; type: ADME, organism-based; design: dose 5 mg/kg, route oral; conditions: rat, in vivo; outline: as §1
Stromelysin-1 = Stromelysin-1 (Homo sapiens, UniProt P08254); assay: In vitro inhibition of recombinant human matrix metalloprotease-3 (MMP-3)
Chain of Stromelysin-1 (P08254 whole entry): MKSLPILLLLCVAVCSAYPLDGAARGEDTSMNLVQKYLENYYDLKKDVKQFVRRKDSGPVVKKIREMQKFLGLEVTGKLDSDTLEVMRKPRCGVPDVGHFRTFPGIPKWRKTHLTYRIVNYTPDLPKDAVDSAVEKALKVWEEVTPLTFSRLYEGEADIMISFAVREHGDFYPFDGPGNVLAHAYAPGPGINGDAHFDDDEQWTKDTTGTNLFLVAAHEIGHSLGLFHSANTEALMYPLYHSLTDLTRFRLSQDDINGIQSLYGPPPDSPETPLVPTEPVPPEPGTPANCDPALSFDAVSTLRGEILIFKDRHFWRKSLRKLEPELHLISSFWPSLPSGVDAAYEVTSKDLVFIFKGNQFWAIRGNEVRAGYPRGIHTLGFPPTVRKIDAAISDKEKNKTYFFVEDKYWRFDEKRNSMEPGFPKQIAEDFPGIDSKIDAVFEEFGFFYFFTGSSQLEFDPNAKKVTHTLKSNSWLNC

[7] = target: Matrix metalloproteinase-9 (Homo sapiens, UniProt P14780); assay: In vitro inhibition of matrix metalloprotease-9 (MMP-9)
Chain of Matrix metalloproteinase-9 (P14780 whole entry): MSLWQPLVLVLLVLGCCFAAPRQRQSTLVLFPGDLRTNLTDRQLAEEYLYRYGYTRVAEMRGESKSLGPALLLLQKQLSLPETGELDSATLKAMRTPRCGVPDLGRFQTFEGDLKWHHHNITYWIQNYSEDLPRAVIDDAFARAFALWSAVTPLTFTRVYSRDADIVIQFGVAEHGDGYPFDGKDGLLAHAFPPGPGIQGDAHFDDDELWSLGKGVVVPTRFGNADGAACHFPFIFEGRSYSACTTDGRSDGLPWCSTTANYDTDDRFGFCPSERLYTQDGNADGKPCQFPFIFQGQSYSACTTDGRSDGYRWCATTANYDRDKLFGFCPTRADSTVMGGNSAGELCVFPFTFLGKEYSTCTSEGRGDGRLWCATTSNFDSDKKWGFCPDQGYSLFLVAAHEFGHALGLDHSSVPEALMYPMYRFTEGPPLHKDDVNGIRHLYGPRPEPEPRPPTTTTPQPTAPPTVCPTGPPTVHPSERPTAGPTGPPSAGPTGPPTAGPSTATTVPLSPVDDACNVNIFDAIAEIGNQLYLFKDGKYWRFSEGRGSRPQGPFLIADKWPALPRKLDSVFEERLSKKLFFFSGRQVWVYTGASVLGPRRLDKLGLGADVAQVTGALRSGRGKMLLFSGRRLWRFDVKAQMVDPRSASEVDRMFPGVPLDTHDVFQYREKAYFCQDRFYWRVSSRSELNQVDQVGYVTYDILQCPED

Matrilysin = target: T1, Matrilysin (Homo sapiens, UniProt P09237); assay: In vitro inhibition of matrix metalloprotease-7 (MMP-7)
T1 sequence (P09237 whole entry): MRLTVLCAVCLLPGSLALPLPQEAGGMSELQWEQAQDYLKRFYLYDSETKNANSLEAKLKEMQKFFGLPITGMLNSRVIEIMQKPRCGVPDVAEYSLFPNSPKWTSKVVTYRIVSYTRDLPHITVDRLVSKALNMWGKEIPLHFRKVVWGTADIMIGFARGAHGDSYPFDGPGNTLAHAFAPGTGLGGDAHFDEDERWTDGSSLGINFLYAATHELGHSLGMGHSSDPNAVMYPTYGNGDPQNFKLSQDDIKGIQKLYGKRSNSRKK

Interstitial collagenase = target: T2, Interstitial collagenase (Homo sapiens, UniProt P03956); assay: In vitro inhibition of human recombinant matrix metalloprotease-1 (MMP-1)
T2 sequence (P03956 whole entry): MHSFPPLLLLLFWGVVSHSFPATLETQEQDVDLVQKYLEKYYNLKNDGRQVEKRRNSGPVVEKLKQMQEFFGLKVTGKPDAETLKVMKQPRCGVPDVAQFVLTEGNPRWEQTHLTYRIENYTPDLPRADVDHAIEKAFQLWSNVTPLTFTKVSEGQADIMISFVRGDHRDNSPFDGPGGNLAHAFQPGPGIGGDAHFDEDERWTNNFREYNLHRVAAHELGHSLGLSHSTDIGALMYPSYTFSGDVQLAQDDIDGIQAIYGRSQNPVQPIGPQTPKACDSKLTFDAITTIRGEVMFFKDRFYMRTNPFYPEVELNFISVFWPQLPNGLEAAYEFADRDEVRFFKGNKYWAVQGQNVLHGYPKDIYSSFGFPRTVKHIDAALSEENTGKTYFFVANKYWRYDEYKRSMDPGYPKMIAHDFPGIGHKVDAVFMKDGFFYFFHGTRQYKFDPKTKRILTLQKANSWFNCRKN

[8] = target: 72 kDa type IV collagenase (Homo sapiens, UniProt P08253); assay: In vitro inhibition of matrix metalloprotease-2 (MMP-2)
Chain of 72 kDa type IV collagenase (P08253 whole entry): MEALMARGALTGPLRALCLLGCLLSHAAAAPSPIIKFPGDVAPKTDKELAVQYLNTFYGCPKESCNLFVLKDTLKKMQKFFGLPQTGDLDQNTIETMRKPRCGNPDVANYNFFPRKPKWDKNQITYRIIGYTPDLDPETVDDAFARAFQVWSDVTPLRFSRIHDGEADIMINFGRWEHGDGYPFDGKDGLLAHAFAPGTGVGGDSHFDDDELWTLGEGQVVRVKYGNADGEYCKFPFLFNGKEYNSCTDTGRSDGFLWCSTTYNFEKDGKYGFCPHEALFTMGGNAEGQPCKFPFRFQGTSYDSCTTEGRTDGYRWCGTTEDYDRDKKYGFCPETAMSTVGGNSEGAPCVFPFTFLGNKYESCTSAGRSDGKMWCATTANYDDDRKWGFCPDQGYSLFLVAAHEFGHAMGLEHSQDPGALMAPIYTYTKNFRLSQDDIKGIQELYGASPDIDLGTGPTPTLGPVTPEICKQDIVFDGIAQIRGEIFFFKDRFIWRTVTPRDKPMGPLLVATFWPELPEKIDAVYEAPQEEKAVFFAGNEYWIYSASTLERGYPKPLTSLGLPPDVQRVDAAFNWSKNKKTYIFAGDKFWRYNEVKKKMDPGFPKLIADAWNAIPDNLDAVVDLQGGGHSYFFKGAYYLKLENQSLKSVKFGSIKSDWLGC

Collagenase 3 = Collagenase 3 (Homo sapiens, UniProt P45452)

With `O=C(O)C(CCSCc1ccccc1)NS(=O)(=O)c1ccc(-c2ccc(Br)cc2)cc1` (centres undefined) the Cmax [1] was 11600 ng/mL, the concentration at 24 h [2] was 1530 ng/mL and the half-life [3] was 12.5 h. It also gave an AUC [4] of 132 µg·h/mL, an AUC [5] of 119 µg·h/mL and a Tmax [6] of 1.33 h. It also gave an IC50 (Stromelysin-1) of 22 nM, an IC50 [7] of 10000 nM and an IC50 (Matrilysin) of 36000 nM. It also gave an IC50 (Interstitial collagenase) of 56000 nM, an IC50 [8] of 7 nM and an IC50 (Collagenase 3) of 36 nM.

With `CC(C)[C@H](NS(=O)(=O)c1ccc(-c2ccc(C#N)cc2)cc1)C(=O)NO` the IC50 (Stromelysin-1) was 135 nM, the IC50 [7] was 100000 nM and the IC50 (Matrilysin) was 16000 nM. For the same compound, the IC50 (Interstitial collagenase) was 29000 nM.

Compound `O=C(NCCCC[C@H](NS(=O)(=O)c1ccc(-c2ccc(Br)cc2)cc1)C(=O)O)OCc1ccccc1` has an IC50 (Stromelysin-1) of 28 nM, an IC50 [7] of 10000 nM and an IC50 (Matrilysin) of 15000 nM. It also gave an IC50 (Interstitial collagenase) of 40000 nM, an IC50 [8] of 31 nM and an IC50 (Collagenase 3) of 13 nM.

With `O=C(CCc1ccccc1)NCCC[C@H](NS(=O)(=O)c1ccc(-c2ccc(Br)cc2)cc1)C(=O)O` the IC50 (Stromelysin-1) was 21 nM, the IC50 [7] was 7700 nM and the IC50 (Matrilysin) was 6800 nM. It also gave an IC50 (Interstitial collagenase) of 41000 nM, an IC50 [8] of 8 nM and an IC50 (Collagenase 3) of 7 nM.

In the case of `CC(C)[C@H](NS(=O)(=O)c1ccc(-c2ccc(Br)cc2)cc1)C(=O)O`, the Cmax [1] is reported as 42400 ng/mL, the concentration at 24 h [2] is reported as 22700 ng/mL and the half-life [3] is reported as 43.6 h. The AUC [4] was 2820 µg·h/mL, the AUC [5] was 1400 µg·h/mL and the Tmax [6] was 2 h. For the same compound, the IC50 [7] was 7900 nM and the IC50 (Matrilysin) was 7200 nM.

`CC(C)[C@@H](NS(=O)(=O)c1ccc(-c2ccc(C#N)cc2)cc1)C(=O)NO` showed a Cmax [1] of 180 ng/mL, a half-life [3] of 0.79 h and an AUC [4] of 0.33 µg·h/mL. The AUC [5] was 0.23 µg·h/mL, the Tmax [6] was 1 h and the IC50 (Stromelysin-1) was 5 nM. The IC50 [7] was 27 nM, the IC50 (Matrilysin) was 240 nM and the IC50 (Interstitial collagenase) was 170 nM.

Work on `CC(C)[C@H](NS(=O)(=O)c1ccc(-c2cccc(Br)c2)cc1)C(=O)O` yielded an IC50 (Stromelysin-1) of 290 nM, an IC50 [8] of 535 nM and an IC50 (Collagenase 3) of 710 nM.

With `COc1ccc(-c2ccc(S(=O)(=O)N[C@H](C(=O)O)C(C)C)cc2)cc1` the Cmax [1] was 4260 ng/mL, the concentration at 24 h [2] was < 10 ng/mL and the half-life [3] was 0.357 h. For the same compound, the AUC [4] was 2.98 µg·h/mL, the AUC [5] was 2.79 µg·h/mL and the Tmax [6] was 0.5 h. For the same compound, the IC50 [7] was 2200 nM, the IC50 (Matrilysin) was 7200 nM and the IC50 (Interstitial collagenase) was 1500 nM. The IC50 [8] was 3 nM and the IC50 (Collagenase 3) was 6 nM.

Compound `O=C(CCc1ccccc1)NCCCC[C@H](NS(=O)(=O)c1ccc(-c2ccc(Br)cc2)cc1)C(=O)O` has an IC50 (Stromelysin-1) of 10 nM, an IC50 [7] of 4800 nM and an IC50 (Matrilysin) of 8600 nM. It also gave an IC50 (Interstitial collagenase) of 15000 nM.

In the case of `CC(C)[C@H](NS(=O)(=O)c1ccc(-c2ccc(C(F)(F)F)cc2)cc1)C(=O)O`, the Cmax [1] is reported as 18600 ng/mL, the concentration at 24 h [2] is reported as 11700 ng/mL and the half-life [3] is reported as 37.9 h. For the same compound, the AUC [4] was 1110 µg·h/mL, the AUC [5] was 685 µg·h/mL and the Tmax [6] was 2.25 h. It also gave an IC50 (Stromelysin-1) of 9 nM, an IC50 [7] of 20000 nM and an IC50 (Matrilysin) of 7900 nM. The IC50 (Interstitial collagenase) was 4200 nM and the IC50 (Collagenase 3) was 23 nM.

`C[C@H](NS(=O)(=O)c1ccc(-c2ccc(Br)cc2)cc1)C(=O)O` gave a Cmax [1] of 17200 ng/mL, a concentration at 24 h [2] of 12900 ng/mL and a half-life [3] of 25.1 h. It also gave an AUC [4] of 818 µg·h/mL, an AUC [5] of 584 µg·h/mL and a Tmax [6] of 10.5 h. It also gave an IC50 (Stromelysin-1) of 12 nM, an IC50 [7] of 9500 nM and an IC50 (Matrilysin) of 11000 nM. It also gave an IC50 [8] of 12 nM and an IC50 (Collagenase 3) of 10 nM.

In the case of `CC(C)[C@@H](NS(=O)(=O)c1ccc(-c2ccc(Br)cc2)cc1)C(=O)O`, the Cmax [1] is reported as 25600 ng/mL, the concentration at 24 h [2] is reported as 16300 ng/mL and the half-life [3] is reported as 41.7 h. For the same compound, the AUC [4] was 1380 µg·h/mL, the AUC [5] was 924 µg·h/mL and the Tmax [6] was 4.5 h. It also gave an IC50 [7] of 1500 nM and an IC50 (Matrilysin) of 11000 nM.

Work on `CC(C)[C@H](NS(=O)(=O)c1ccc(-c2ccc(C=O)cc2)cc1)C(=O)O` yielded an IC50 (Stromelysin-1) of 8 nM, an IC50 [7] of 17000 nM and an IC50 (Matrilysin) of 4500 nM. The IC50 (Interstitial collagenase) was 3200 nM, the IC50 [8] was 12 nM and the IC50 (Collagenase 3) was 16 nM.
